Source: PubChem BioAssay
5HT1E antag: blocks the human 5-HT1E serotonin receptor. P28566. CHO 5-HT1E Ga15 NFAT-bla reporter, FRET, antagonist. inhibition, % at 6 µM. hit rate 0.99% among 65,000. AID 571;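 active = inhibition above a set limit, the mean inhibition across every tested compound plus 3 SD, cut at about 29% in these data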;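 note: signal is the 460 over 535 nm emission ratio of beta-lactamase substrate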
5HT1a antag: antagonists of human 5-HT1a serotonin receptor. P08908. CHO 5-HT1a Ga15 NFAT-bla reporter, antagonist mode. inhibition, % at 10 µM. hit rate 0.68% among 62,000;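 active = inhibition above the mean of all tested compounds plus 3 SD, cut at about 43% in these data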;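 note: receptor stimulated by 5-CT agonist at 100 nM near EC80; beta-lactamase reporter measured by ratiometric fluorescence of a cleavable substrate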
S1P3 agonist: activates the human S1P3 receptor; Q99500; activation, % at 4.5 µM; hit rate 0.1% among 60,000; S1P3 NFAT-BLA reporter cells, agonism, FRET ratio; relative to 1 µM S1P, basal subtracted;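 active = activation above the screen-wide mean plus 3 SD, cut at about 4.5% in these data, passing the limit was not always enough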
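material = human S1P3 NFAT-BLA reporter CHO cells | schedule = 4 h compound at 37 °C, 2 h substrate at RT | measured by = fluorescent BLA substrate, ex 405 nm, em 460/535 nm ratio | controls = 1 µM S1P reference | replication = primary once, confirmation triplicate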
HTR1E agonist: 5-HT1E (human) receptor agonism | P28566 | hit rate 0.69% among 65,000 | CHO 5-HT1E Ga15 NFAT-bla reporter, FRET; 0% DMSO wells, 100% control agonist wells | activation, % at 6 µM;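 active = activation above a set limit, the screen-wide mean activation plus 3 SD, cut at about 8.5% in these data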
5HT1a ag: activates the human 5-HT1a serotonin receptor; activation, % at 10 µM; AID 567; hit rate 0.56% among 65,000; CHO 5-HT1a Ga15 NFAT-bla reporter, FRET ratio; 0% basal, 100% maximal reference agonist;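 active = activation above the screen-wide mean activation plus 3 SD, cut at about 19% in these data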
S1P1 ag-PAM: S1P1 (human) agonism or agonism potentiation; S1P1 CRE-bla cells, forskolin, beta-lactamase FRET, potentiator mode; S1P1 agonist co-added at EC20, 2 nM; 100% = saturating reference agonist, 0% = basal; P21453; activation, % at 9.5 µM; AID 449; hit rate 0.57% among 56,000;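 active = activation above a cutoff set at the mean activation of all tested compounds plus 3 SD, cut at about 54% in these data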;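 note: forskolin at 4 µM as EC80 and the EC20 agonist is SEW2871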
Target sequence (P21453 whole entry, looked up): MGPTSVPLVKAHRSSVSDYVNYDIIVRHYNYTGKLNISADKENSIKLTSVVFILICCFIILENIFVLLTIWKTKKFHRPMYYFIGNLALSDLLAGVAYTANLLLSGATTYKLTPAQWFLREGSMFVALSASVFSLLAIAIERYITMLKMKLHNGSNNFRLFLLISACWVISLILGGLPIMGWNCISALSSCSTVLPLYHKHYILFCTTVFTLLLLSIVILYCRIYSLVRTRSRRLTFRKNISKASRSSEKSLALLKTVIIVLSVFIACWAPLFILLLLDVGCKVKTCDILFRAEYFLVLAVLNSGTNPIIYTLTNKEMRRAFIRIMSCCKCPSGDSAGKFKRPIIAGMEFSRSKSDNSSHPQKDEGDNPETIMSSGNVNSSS
Large screens that a line does not name were inactive. The list is not random: actives were taken first. Their share in the collection is about 3%.

Cc1cccc(Nc2nc(-c3ccccn3)cs2)n1	5HT1E antag 36, 5HT1a antag 45
O=C(NCc1cccs1)C1CC(=O)N(c2ccccc2)C1 (configuration not stated)	none
O=C(Nc1ccc(F)cc1)N1CCN(c2nc3ccccc3s2)CC1	HTR1E agonist 11.5
CCCOC(=O)c1ccc(OCC(O)Cn2c(C)nc3ccccc32)cc1 (configuration not stated)	S1P1 ag-PAM 95
Cc1cc(C(C)(C)C)c(O)c(C)c1CC1=NCCN1	HTR1E agonist 76, 5HT1a ag 81 (no result: 5HT1a antag)
O=C(NC1CCCCC1)C(c1cccs1)N(Cc1cccs1)C(=O)c1ccco1 (configuration not stated)	5HT1a antag 50.3
Cc1c(C(=O)OCC(=O)c2c(N)n(CC(C)C)c(=O)n(C)c2=O)oc2ccccc12	5HT1a antag 43
COc1ccc(-c2cc(C(F)(F)F)nc(N3CCN(C)CC3)n2)cc1	HTR1E agonist 18.0 (no result: S1P3 agonist, S1P1 ag-PAM)
COc1ccc(C2C=C(c3ccc(Cl)cc3)Nc3nc(NC(C)=O)nn32)cc1 (configuration not stated)	none (no result: 5HT1a antag)
O=C(NCc1ccco1)c1ccccc1Nc1ccc(F)cc1	5HT1E antag 29 (no result: S1P3 agonist, S1P1 ag-PAM)
CCOC(=O)Nc1nnc(-c2ccc(OC)c(OC)c2)s1	none
Cc1cccc(N2CCN(C(=O)Cn3nc(Cc4ccncc4)c4ccccc4c3=O)CC2)c1C	none
Cc1ccnc2c(N3C(=O)C4C5C=CC(C5)C4C3=O)cccc12 (configuration not stated)	none
COc1ccc(NC(=O)c2cc(-c3cccs3)on2)cc1OC	S1P1 ag-PAM 56
CC12C(=O)N(c3nccs3)C(=O)C1C1C=CC2C1 (configuration not stated)	none
CCCCOC(=O)C1CCCC(C(=O)OCCCC)N1 (configuration not stated)	none
CCOC(=O)C1CCCN(C(=O)c2cc3nc(-c4cccc(OC)c4)cc(C(F)(F)F)n3n2)C1 (configuration not stated)	5HT1E antag 35 (no result: S1P1 ag-PAM)
COc1ccc(OC)c(NC(=O)CSCc2cnn(-c3ccccc3)c2-n2cccc2)c1	5HT1a antag 57
CCOc1ccc(NC(=O)N2CCN(c3nc4ccccc4s3)CC2)cc1	HTR1E agonist 17.0
O=C(N1CCOCC1)N1CCN(S(=O)(=O)N2CCOCC2)CC1	none (no result: S1P1 ag-PAM)
OCc1cn(-c2ccccc2)nc1-c1ccc(-c2nn(-c3ccccc3)cc2CO)cc1	none (no result: S1P3 agonist, S1P1 ag-PAM)
COC(=O)c1ccccc1NC(=O)CNC(=O)c1ccco1	none
CCc1nc(C)c(C#N)c2cc(OC)c(OC)cc12	5HT1E antag 44
CCc1ccc(-c2nc(CN3CCCC(C(=O)NCCc4ccc(OC)c(OC)c4)C3)c(C)o2)cc1 (configuration not stated)	5HT1a ag 37.5
O=C(O)CCN1C(=O)NC2(CCCC2)C1=O	none
CCCSc1nnc(NC(=O)Nc2ccc(F)cc2)s1	5HT1E antag 32.3 (no result: 5HT1a antag)
Cn1c(SC2=CS(=O)(=O)c3ccccc32)nc2ccccc21	5HT1E antag 50, 5HT1a antag 74
Cc1ccnc(SCC(=O)Nc2sc3c(c2C#N)CCCC3)n1	S1P1 ag-PAM 100
CC1S/C(=C(\C#N)C(N)=O)N(c2ccc(F)cc2)C1=O (configuration not stated)	none
CC(=O)NCCOc1nc(N(C)C)nc(N2CCOCC2)n1	5HT1a ag 26
COc1cc(-c2nnc3sc(-c4cccnc4)nn23)cc(OC)c1OC	none
CCOC(=O)N1CCC(NC(=O)C2CCCN(Cc3nc(-c4cccc(Cl)c4)oc3C)C2)CC1 (configuration not stated)	S1P1 ag-PAM 102.8
CCn1c(SCC(=O)Nc2cc(C)ccc2C)nc2c(c1=O)SC(C)C2 (configuration not stated)	5HT1a ag 70
C=CCn1c(SCC(=O)Nc2sccc2C(N)=O)nc2sc(C)c(C)c2c1=O	5HT1E antag 33
COc1ccc(-c2cc(C(F)(F)F)nc(N3CCCCCC3)n2)cc1	none (no result: S1P3 agonist, S1P1 ag-PAM)
CC(=O)Nc1cccc(-c2nc3ccc(NC(C)=O)cc3[nH]2)c1	none
Cc1onc(-c2ccccc2Cl)c1C(=O)N1CCN(c2ccccc2)CC1	none
